Measured values from ChEMBL document CHEMBL1649496, “Piperaquine pharmacodynamics and parasite viability in a murine malaria model” (Antimicrob Agents Chemother, 2009).

Key:
Plasmodium berghei [1] = test: Antiplasmodial activity against Plasmodium berghei ANKA infected in Swiss mouse assessed as parasitemia at 90 mg/kg, ip measured on day 40 postinfection; format: functional; conditions: route intraperitoneal
In short: (§1)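 Male Swiss mice (5–6 weeks) infected i.p. with 10^7 P. berghei ANKA-parasitized erythrocytes taken from passage BALB/c mice and diluted in citrate-phosphate-dextrose. At 64 h (3–5% parasitemia confirmed by thin film), piperaquine phosphate was given once i.p. at 90 mg/kg in 50% glycerol/30% isotonic phosphate buffer pH 7.1/20% polysorbate 80. Parasitemia was read from May-Grunwald Giemsa tail-blood smears (mean ± SD) and tracked from dosing (day 0).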

Plasmodium berghei [2] = test: Antiplasmodial activity against Plasmodium berghei ANKA infected in Swiss mouse assessed as median survival time at 90 mg/kg, ip administered 5 days after infection; format: functional; conditions: route intraperitoneal
In short: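 Naive male Swiss mice (5 weeks, n = 5 per donor) inoculated i.p. with 200 µl of a 1:5 dilution of saline-washed, buffy-coat-depleted red cells from PQP-treated infected donor mice (<105 parasites). Five days later three mice per cohort received single i.p. 90 mg/kg PQP in glycerol/phosphate buffer pH 7.1/polysorbate 80; two left untreated. Parasitemia by Giemsa thin films twice daily; median survival recorded.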

Plasmodium berghei [3] = test: Antiplasmodial activity against Plasmodium berghei ANKA infected in Swiss mouse assessed as parasitemia at 90 mg/kg, ip measured on day 13 postinfection; format: functional; conditions: route intraperitoneal; in short: as §1
Plasmodium berghei [4] = test: Antiplasmodial activity against Plasmodium berghei ANKA infected in Swiss mouse assessed as assessed as time required for parasite recrudescence at 90 mg/kg, ip; format: functional; conditions: route intraperitoneal
[5] = Plasma concentration in Swiss mouse infected with Plasmodium berghei ANKA at 90 mg/kg, ip after 60 days; format: ADME, organism-based; set-up: dose 90 mg/kg, route intraperitoneal
In short: (§2)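 Infected Swiss mice (n = 4) were dosed with 90 mg/kg piperaquine phosphate i.p. at day 0. Plasma was taken by cardiac puncture, centrifuged at 3,000 x g for 5 min and stored at –80°C. Drug was measured by a validated HPLC assay (LOQ 1.6 µg/liter, LOD 0.7 µg/liter, CV <12%). Values are mean ± SD.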

Plasmodium berghei [6] = test: Antiplasmodial activity against Plasmodium berghei ANKA infected in Swiss mouse assessed as parasitemia at 90 mg/kg, ip measured on day 60 postinfection; format: functional; conditions: route intraperitoneal; in short: as §1
Plasmodium berghei [7] = test: Antiplasmodial activity against Plasmodium berghei ANKA infected in Swiss mouse assessed as parasitemia at 90 mg/kg, ip measured on day 25 postinfection; format: functional; conditions: route intraperitoneal; in short: as §1
Plasmodium berghei [8] = test: Antiplasmodial activity against Plasmodium berghei ANKA infected in Swiss mouse assessed as parasitemia at 90 mg/kg, ip measured on day 90 postinfection; format: functional; conditions: route intraperitoneal; in short: as §1
Plasmodium berghei [9] = test: Antiplasmodial activity against Plasmodium berghei ANKA infected in Swiss mouse assessed as parasitemia at 90 mg/kg, ip administered 5 days after infection measured up to 25 days; format: functional; conditions: route intraperitoneal
In short: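 Donor blood from previously infected, treated mice was taken by cardiac puncture and the red cells washed three times in 0.9% NaCl. A 1:5 dilution (<10^5 parasites) was given i.p. to naive male mice (5 weeks; n = 5 per donor). Five days later, three mice per group received a single 90 mg/kg i.p. dose of piperaquine phosphate and two stayed untreated. Giemsa smears were read twice daily.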

[10] = Plasma concentration in Swiss mouse infected with Plasmodium berghei ANKA at 90 mg/kg, ip after 25 days; format: ADME, organism-based; set-up: dose 90 mg/kg, route intraperitoneal; in short: as §2
[11] = Plasma concentration in Swiss mouse infected with Plasmodium berghei ANKA at 90 mg/kg, ip after 40 days; format: ADME, organism-based; set-up: dose 90 mg/kg, route intraperitoneal; in short: as §2

With `Clc1ccc2c(N3CCN(CCCN4CCN(c5ccnc6cc(Cl)ccc56)CC4)CC3)ccnc2c1.O=P(O)(O)O` [PIPERAQUINE PHOSPHATE] as the molecule, how does the Activity (Plasmodium berghei [1]) read?
Its Activity is 0.1%.

And the MST (Plasmodium berghei [2])?
Its MST is 19 days.

And the Activity (Plasmodium berghei [3])?
Its Activity is 1.32%.

What about the Time (Plasmodium berghei [4]) of the same molecule?
Its Time is 7 days.

What about the concentration at 1440 h [5] of the same molecule?
Its concentration at 1440 h is 0.002 µg/mL.

What about the Activity (Plasmodium berghei [6]) of the same molecule?
The Activity was 0.3%.

What about the Activity (Plasmodium berghei [7]) of the same molecule?
The Activity was less than 0.015%.

And the Activity (Plasmodium berghei [8])?
Its Activity is 0.9%.

What about the Activity (Plasmodium berghei [9]) of the same molecule?
The Activity was 10%.

And the concentration at 600 h [10]?
The concentration at 600 h was 0.015 µg/mL.

And the concentration at 960 h [11]?
Its concentration at 960 h is 0.011 µg/mL.
